ChEMBL document CHEMBL4219033, “Anticancer activity profiling of parthenolide analogs generated via P450-mediated chemoenzymatic synthesis” (2018)

What was measured:
Format in all cases: functional
[1] = tested on: SK-MEL-2; assay: Cytotoxicity against human SK-MEL-2 cells assessed as cell viability ratio at 10 uM after 24 hrs by MTT assay relative to control
Method in brief: (§1)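 Adherent lines in DMEM plus 10% FBS and penicillin-streptomycin, 37 °C, 5% CO2, lifted with Accutase. Seeded at 500–10,000 cells/well and rested 15 h. Compounds from 10 mM DMSO stocks dosed at 10 µM final, 1% DMSO final, n = 5, for 24 h. Medium then swapped for 1 mg/ml MTT in phenol-red-free medium for 3 h at 37 °C. Formazan dissolved in DMSO, OD read at 550 nm. Viability normalised to 1% DMSO vehicle control.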

[2] = tested on: PC-3; assay: Cytotoxicity against human PC3 cells assessed as cell viability ratio at 10 uM after 24 hrs by MTT assay relative to control; method in brief: as §1
[3] = tested on: HCT-116; assay: Cytotoxicity against human HCT116 cells assessed as cell viability ratio at 10 uM after 24 hrs by MTT assay relative to control
[4] = tested on: A549; assay: Cytotoxicity against human A549 cells assessed as cell viability ratio at 10 uM after 24 hrs by MTT assay relative to control; method in brief: as §1
[5] = tested on: JeKo-1; assay: Cytotoxicity against human JeKo1 cells assessed as cell viability ratio at 10 uM after 24 hrs by MTT assay relative to control
Method in brief: (§2)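 Suspension lines grown in α-MEM plus 10% FBS and penicillin-streptomycin, 37 °C, 5% CO2. Seeded at 30,000 cells/well in phenol-red-free α-MEM and rested 15 h. Exposed to 10 µM, or 2 µM in the lower-dose repeat, at 1% DMSO final for 24 h. 5 mg/ml MTT added directly for 3 h at 37 °C. Plates spun, formazan dissolved in DMSO, OD read at 550 nm. Viability relative to vehicle.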

[6] = tested on: Jurkat; assay: Cytotoxicity against human Jurkat cells assessed as cell viability ratio at 10 uM after 24 hrs by MTT assay relative to control; method in brief: as §2
[7] = tested on: SJSA-1; assay: Cytotoxicity against human SJSA1 cells assessed as cell viability ratio at 10 uM after 24 hrs by MTT assay relative to control; method in brief: as §1
[8] = tested on: SK-N-MC; assay: Cytotoxicity against human SK-N-MC cells assessed as cell viability ratio at 10 uM after 24 hrs by MTT assay relative to control; method in brief: as §1
[9] = tested on: HeLa; assay: Cytotoxicity against human HeLa cells assessed as cell viability ratio at 10 uM after 24 hrs by MTT assay relative to control; method in brief: as §1
[10] = tested on: MDA-MB-231; assay: Cytotoxicity against human MDA-MB-231 cells assessed as cell viability ratio at 10 uM after 24 hrs by MTT assay relative to control; method in brief: as §1
[11] = tested on: SK-N-MC; assay: Cytotoxicity against human SK-N-MC cells assessed as cell viability at 10 uM after 24 hrs by MTT assay relative to control; conditions: read-out: Activity; method in brief: as §1
[12] = tested on: MDA-MB-231; assay: Cytotoxicity against human MDA-MB-231 cells assessed as cell viability after 24 hrs by MTT assay; conditions: MDA-MB-231, 24 h, read-out: LC50 (the source's name)
Method in brief: (§3)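 Adherent cells grown in DMEM with 10% FBS and penicillin-streptomycin, dissociated with Accutase, seeded at 500–10,000 cells/well and held 15 h before treatment. Compounds diluted from 10 mM DMSO stocks, final 1% DMSO, for 24 h at 37 °C, 5% CO2. Medium replaced with 1 mg/ml MTT for 3 h, formazan dissolved in DMSO, OD 550 nm. LC50 from dose-response curves normalized to 1% DMSO vehicle.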

[13] = tested on: HCT-116; assay: Cytotoxicity against human HCT116 cells assessed as cell viability after 24 hrs by MTT assay; conditions: HCT-116, 24 h, read-out: LC50 (the source's name); method in brief: as §3
[14] = tested on: SK-MEL-2; assay: Cytotoxicity against human SK-MEL-2 cells assessed as cell viability at 10 uM after 24 hrs by MTT assay relative to control; conditions: SK-MEL-2, 24 h, read-out: Activity; method in brief: as §1
[15] = tested on: SK-MEL-2; assay: Cytotoxicity against human SK-MEL-2 cells assessed as cell viability after 24 hrs by MTT assay; conditions: SK-MEL-2, 24 h, read-out: LC50 (the source's name); method in brief: as §3
[16] = tested on: Jurkat; assay: Cytotoxicity against human Jurkat cells assessed as cell viability after 24 hrs by MTT assay; conditions: read-out: LC50 (the source's name)
Method in brief: (§4)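 Suspension cells grown in α-MEM with 10% FBS and penicillin-streptomycin, seeded at 30,000 cells/well in phenol red-free medium and held 15 h before treatment. Compounds diluted from 10 mM DMSO stocks, final 1% DMSO, for 24 h. MTT (5 mg/ml stock) added directly for 3 h at 37 °C, then centrifugation, DMSO solubilization, OD 550 nm. LC50 from dose-response curves normalized to vehicle.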

[17] = tested on: A549; assay: Cytotoxicity against human A549 cells assessed as cell viability after 24 hrs by MTT assay; conditions: A549, 24 h, read-out: LC50 (the source's name); method in brief: as §3
[18] = tested on: JeKo-1; assay: Cytotoxicity against human JeKo1 cells assessed as cell viability after 24 hrs by MTT assay; conditions: JeKo-1, 24 h, read-out: LC50 (the source's name); method in brief: as §4
[19] = tested on: HeLa; assay: Cytotoxicity against human HeLa cells assessed as cell viability after 24 hrs by MTT assay; conditions: read-out: LC50 (the source's name); method in brief: as §3
[20] = tested on: A549; assay: Cytotoxicity against human A549 cells assessed as cell viability at 10 uM after 24 hrs by MTT assay relative to control; conditions: A549, 24 h, read-out: Activity; method in brief: as §1
[21] = tested on: MDA-MB-231; assay: Cytotoxicity against human MDA-MB-231 cells assessed as cell viability at 10 uM after 24 hrs by MTT assay relative to control; conditions: MDA-MB-231, 24 h, read-out: Activity; method in brief: as §1
[22] = tested on: HeLa; assay: Cytotoxicity against human HeLa cells assessed as cell viability at 10 uM after 24 hrs by MTT assay relative to control; conditions: read-out: Activity; method in brief: as §1
[23] = tested on: PC-3; assay: Cytotoxicity against human PC3 cells assessed as cell viability after 24 hrs by MTT assay; conditions: PC-3, 24 h, read-out: LC50 (the source's name); method in brief: as §3
[24] = tested on: JeKo-1; assay: Cytotoxicity against human JeKo1 cells assessed as cell viability at 10 uM after 24 hrs by MTT assay relative to control; conditions: JeKo-1, 24 h, read-out: Activity; method in brief: as §2
[25] = tested on: JeKo-1; assay: Cytotoxicity against human JeKo1 cells assessed as cell viability at 2 uM after 24 hrs by MTT assay relative to control; conditions: JeKo-1, 24 h, read-out: Activity; method in brief: as §2
[26] = tested on: SJSA-1; assay: Cytotoxicity against human SJSA1 cells assessed as cell viability after 24 hrs by MTT assay; conditions: SJSA-1, 24 h, read-out: LC50 (the source's name); method in brief: as §3
[27] = tested on: PC-3; assay: Cytotoxicity against human PC3 cells assessed as cell viability at 10 uM after 24 hrs by MTT assay relative to control; conditions: PC-3, 24 h, read-out: Activity; method in brief: as §1
[28] = tested on: Jurkat; assay: Cytotoxicity against human Jurkat cells assessed as cell viability at 2 uM after 24 hrs by MTT assay relative to control; conditions: read-out: Activity; method in brief: as §2
[29] = tested on: Jurkat; assay: Cytotoxicity against human Jurkat cells assessed as cell viability at 10 uM after 24 hrs by MTT assay relative to control; conditions: read-out: Activity; method in brief: as §2
[30] = tested on: HCT-116; assay: Cytotoxicity against human HCT116 cells assessed as cell viability at 10 uM after 24 hrs by MTT assay relative to control; conditions: HCT-116, 24 h, read-out: Activity; method in brief: as §1
[31] = tested on: SJSA-1; assay: Cytotoxicity against human SJSA1 cells assessed as cell viability at 10 uM after 24 hrs by MTT assay relative to control; conditions: SJSA-1, 24 h, read-out: Activity; method in brief: as §1
[32] = tested on: SK-N-MC; assay: Cytotoxicity against human SK-N-MC cells assessed as cell viability after 24 hrs by MTT assay; conditions: read-out: LC50 (the source's name); method in brief: as §3

Row | SMILES | fold change (FC) [1] | fold change (FC) [2] | viability at 10 µM [11] [%] | CC50 [12] [µM] | viability at 10 µM [14] [%] | CC50 [15] [µM] | CC50 [16] [µM] | CC50 [18] [µM] | viability at 10 µM [20] [%] | viability at 10 µM [21] [%] | viability at 10 µM [22] [%] | CC50 [23] [µM] | viability at 10 µM [24] [%] | viability at 2 µM [25] [%] | viability at 10 µM [27] [%] | viability at 2 µM [28] [%] | viability at 10 µM [29] [%] | viability at 10 µM [30] [%] | viability at 10 µM [31] [%] | CC50 [32] [µM] | further results
1 | C=C1C(=O)O[C@@H]2[C@H]3O[C@]3(C)CC/C=C(\CO)CC[C@@H]12 | 1 | 1 |  |  |  |  |  |  |  |  |  |  |  |  |  |  |  |  |  |  | fold change (FC) [3]: 0.9; fold change (FC) [4]: 0.9; fold change (FC) [5]: 1; fold change (FC) [6]: 1; fold change (FC) [7]: 0.9; fold change (FC) [8]: 1; fold change (FC) [9]: 0.3; fold change (FC) [10]: 1
2 | C=C1C(=O)O[C@@H]2C3O[C@]3(C)CC/C=C(\C)CC[C@@H]12 (some centres not stated) |  |  | 30 | 18.3 | 95.8 | 24.9 | 16.9 | 10 | 85 | 67 | 35 | 20.5 | 47.5 | 100 | 82.6 | 100 | 70.3 | 104 | 100 | 4.7 | CC50 [13]: 18 µM; CC50 [17]: 29.7 µM; CC50 [19]: 9 µM; CC50 [26]: 42.4 µM
3 | C=C1C(=O)O[C@@H]2[C@H]3O[C@]3(C)CC/C=C(/C)[C@@H](OC(=O)c3cc(C(F)(F)F)cc(C(F)(F)F)c3)C[C@@H]12 |  |  | 3 | 3.8 | 14.8 | 2.6 | 1.2 | 1.2 | 82.5 | 3.6 | 32 | 3.1 | 4.1 | 73.3 | 2.2 | 53.1 | 5 | 54.4 | 88.2 | 4.7 | 
4 | C=C1C(=O)O[C@@H]2[C@H]3O[C@]3(C)CC/C=C(\C)[C@@H](O)C[C@@H]12 | 1 | 1 |  |  |  |  |  |  |  |  |  |  |  |  |  |  |  |  |  |  | fold change (FC) [3]: 1; fold change (FC) [4]: 1; fold change (FC) [5]: 1; fold change (FC) [6]: 1; fold change (FC) [7]: 0.9; fold change (FC) [8]: 1; fold change (FC) [9]: 0.2; fold change (FC) [10]: 0.9
5 | C=C1C(=O)O[C@@H]2[C@H]3O[C@]3(C)CC/C=C(/COC(=O)Nc3cc(C(F)(F)F)cc(C(F)(F)F)c3)CC[C@@H]12 |  |  | 2.1 | 6.1 | 25.7 | 4.3 | 3.3 | 3.4 | 25.1 | 5.5 | 3.8 | 5.5 | -1.8 | 71.5 | 13.7 | 74.9 | 0 | 3.9 | 23.3 | 0.6 | CC50 [13]: 5.9 µM; CC50 [17]: 5.5 µM; CC50 [19]: 1.5 µM; CC50 [26]: 9.2 µM
